# Tests used:
# [1] = system: Rattus norvegicus; test: Serum Triglyceride levels in female obese rats two weeks post treatment at 30 mg/kg oral dose; pretreatment value = 1240 mg/dL; type: functional
# [2] = system: Rattus norvegicus; test: Serum NEFA levels in female obese rats one week post treatment at 10 mg/kg oral dose; pretreatment value = 1.2 mg/dL; type: functional
# [3] = system: Rattus norvegicus; test: Serum Non-HDL cholesterol levels in female obese rats one week post treatment at 3 mg/kg oral dose; pretreatment value = 21 mg/dL; type: functional
# Method in brief: (§1)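 Female obese Zucker fatty rats (10–12 weeks, 400–500 g), once-daily oral gavage in 20% EtOH/80% PEG-200 (v/v) for up to 14 days. Serum drawn after a 6 h fast, pre-dose and at days 7 and 14. Non-HDL cholesterol is serum total cholesterol times the percent area of the non-HDL peaks in a Superose 6HR gel-filtration profile with on-line cholesterol detection. n = 4 per dose.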
# [4] = system: Rattus norvegicus; test: Serum Non-HDL cholesterol levels in female obese rats two weeks post treatment at 3 mg/kg oral dose; pretreatment value = 21 mg/dL; type: functional; method in brief: as §1
# [5] = system: Rattus norvegicus; test: Blood glucose levels in female obese rats one week post treatment at 3 mg/kg oral dose; pretreatment value = 117 mg/dL; type: functional
# [6] = system: Rattus norvegicus; test: Serum HDL cholesterol levels in female obese rats one week post treatment at 10 mg/kg oral dose; pretreatment value = 56 mg/dL; type: functional
# [7] = system: Rattus norvegicus; test: Insulin levels in female obese rats two weeks post treatment at 100 mg/kg oral dose; pretreatment value = 12.7 ng/mL; type: functional
# [8] = system: Rattus norvegicus; test: Serum Triglyceride levels in female obese rats two weeks post treatment at 100 mg/kg oral dose; pretreatment value = 746 mg/dL; type: functional
# [9] = system: Rattus norvegicus; test: Insulin levels in female obese rats one week post treatment at 30 mg/kg oral dose; pretreatment value = 9.3 ng/mL; type: functional
# [10] = system: Rattus norvegicus; test: Serum NEFA levels in female obese rats one week post treatment at 100 mg/kg oral dose; pretreatment value = 1.1 mg/dL; type: functional
# [11] = system: Rattus norvegicus; test: Serum Triglyceride levels in female obese rats two weeks post treatment at 3 mg/kg oral dose; pretreatment value = 769 mg/dL; type: functional
# [12] = system: Rattus norvegicus; test: Insulin levels in female obese rats two weeks post treatment at 3 mg/kg oral dose; pretreatment value = 12.9 ng/mL; type: functional
# [13] = system: Rattus norvegicus; test: Blood glucose levels in female obese rats two weeks post treatment at 10 mg/kg oral dose; pretreatment value = 112 mg/dL; type: functional
# [14] = system: Rattus norvegicus; test: Blood glucose levels in female obese rats two weeks post treatment at 30 mg/kg oral dose; pretreatment value = 109 mg/dL; type: functional
# [15] = system: Rattus norvegicus; test: Insulin levels in female obese rats one week post treatment at 10 mg/kg oral dose; pretreatment value = 8.2 ng/mLL; type: functional
# [16] = system: Rattus norvegicus; test: Serum Non-HDL cholesterol levels in female obese rats one week post treatment at 10 mg/kg oral dose; pretreatment value = 25 mg/dL; type: functional; method in brief: as §1
# [17] = system: Rattus norvegicus; test: Serum NEFA levels in female obese rats one week post treatment at 3 mg/kg oral dose; pretreatment value = 1.2 mg/dL; type: functional
# [18] = system: Rattus norvegicus; test: Serum HDL cholesterol levels in female obese rats two weeks post treatment at 10 mg/kg oral dose; pretreatment value = 56 mg/dL; type: functional
# [19] = system: Rattus norvegicus; test: Serum NEFA levels in female obese rats two weeks post treatment at 30 mg/kg oral dose; pretreatment value = 1.3 mg/dL; type: functional
# [20] = system: Rattus norvegicus; test: Serum Triglyceride levels in female obese rats one week post treatment at 3 mg/kg oral dose; pretreatment value = 769 mg/dL; type: functional
# [21] = system: Rattus norvegicus; test: Serum HDL cholesterol levels in female obese rats two weeks post treatment at 3 mg/kg oral dose; pretreatment value = 59 mg/dL; type: functional
# [22] = system: Rattus norvegicus; test: Serum NEFA levels in female obese rats two weeks post treatment at 100 mg/kg oral dose; pretreatment value = 1.1 mg/dL; type: functional
# [23] = system: Rattus norvegicus; test: Insulin levels in female obese rats two weeks post treatment at 10 mg/kg oral dose; pretreatment value = 8.2 ng/mL; type: functional
# [24] = system: Rattus norvegicus; test: Serum Triglyceride levels in female obese rats two weeks post treatment at 10 mg/kg oral dose; pretreatment value = 943 mg/dL; type: functional
# [25] = system: Rattus norvegicus; test: Serum Triglyceride levels in female obese rats two weeks post treatment at 3 mg/kg oral dose; pretreatment value = 1111 mg/dL; type: functional
# [26] = system: Rattus norvegicus; test: Insulin levels in female obese rats two weeks post treatment at 10 mg/kg oral dose; pretreatment value = 8.8 ng/mL; type: functional
# [27] = system: Rattus norvegicus; test: Insulin levels in female obese rats one week post treatment at 100 mg/kg oral dose; pretreatment value = 8.6 ng/mL; type: functional
# [28] = system: Rattus norvegicus; test: Serum HDL cholesterol levels in female obese rats one week post treatment at 30 mg/kg oral dose; pretreatment value = 49 mg/dL; type: functional
# [29] = system: Rattus norvegicus; test: Serum NEFA levels in female obese rats two weeks post treatment at 100 mg/kg oral dose; pretreatment value = 1.2 mg/dL; type: functional
# [30] = system: Rattus norvegicus; test: Serum Non-HDL cholesterol levels in female obese rats two weeks post treatment at 10 mg/kg oral dose; pretreatment value = 33 mg/dL
# [31] = system: Rattus norvegicus; test: Serum HDL cholesterol levels in female obese rats one week post treatment at 100 mg/kg oral dose; pretreatment value = 58 mg/dL; type: functional
# [32] = system: Rattus norvegicus; test: Insulin levels in female obese rats two weeks post treatment at 30 mg/kg oral dose; pretreatment value = 9 ng/mL; type: functional
# [33] = system: Rattus norvegicus; test: Serum NEFA levels in female obese rats one week post treatment at 3 mg/kg oral dose; pretreatment value = 1.1 mg/dL; type: functional
# [34] = system: Rattus norvegicus; test: Insulin levels in female obese rats two weeks post treatment at 3 mg/kg oral dose; pretreatment value = 13.3 ng/mL; type: functional
# [35] = system: Rattus norvegicus; test: Serum Triglyceride levels in female obese rats two weeks post treatment at 100 mg/kg oral dose; pretreatment value = 1068 mg/dL; type: functional
# [36] = system: Rattus norvegicus; test: Serum Triglyceride levels in female obese rats one week post treatment at 10 mg/kg oral dose; pretreatment value = 1185 mg/dL; type: functional
# [37] = system: Rattus norvegicus; test: Serum HDL cholesterol levels in female obese rats one week post treatment at 3 mg/kg oral dose; pretreatment value = 57 mg/dL; type: functional
# [38] = system: Rattus norvegicus; test: Serum HDL cholesterol levels in female obese rats two weeks post treatment at 3 mg/kg oral dose; pretreatment value = 57 mg/dL; type: functional
# [39] = system: Rattus norvegicus; test: Serum HDL cholesterol levels in female obese rats two weeks post treatment at 10 mg/kg oral dose; pretreatment value = 61 mg/dL; type: functional
# [40] = system: Rattus norvegicus; test: Serum NEFA levels in female obese rats one week post treatment at 30 mg/kg oral dose; pretreatment value = 1.2 mg/dL; type: functional
# [41] = system: Rattus norvegicus; test: Serum HDL cholesterol levels in female obese rats two weeks post treatment at 30 mg/kg oral dose; pretreatment value = 49 mg/dL; type: functional
# [42] = system: Rattus norvegicus; test: Insulin levels in female obese rats one week post treatment at 10 mg/kg oral dose; pretreatment value = 8.8 […]; type: functional
# [43] = system: Rattus norvegicus; test: Serum NEFA levels in female obese rats one week post treatment at 100 mg/kg oral dose; pretreatment value = 1.2 mg/dL; type: functional
# [44] = system: Rattus norvegicus; test: Serum Triglyceride levels in female obese rats two weeks post treatment at 10 mg/kg oral dose; pretreatment value = 1185 mg/dL; type: functional
structure (smiles),measurement,setting,value
CC(C)(CO)CCCCOCCCCC(C)(C)CO,Activity,[1],324 mg/dL
same,Activity,[2],1.2 mg/dL
same,Activity,[3],26 mg/dL
same,Activity,[4],29 mg/dL
same,Activity,[5],114 mg/dL
same,Activity,[6],100 mg/dL
same,Activity,[7],12.8 ng/mL
same,Activity,[8],219 mg/dL
same,Activity,[9],14.2 ng/mL
same,Activity,[10],0.76 mg/dL
same,Activity,[11],934 mg/dL
same,Activity,[12],9.9 ng/mL
same,Activity,[13],117 mg/dL
same,Activity,[14],123 mg/dL
same,Activity,[15],8.9 ng/mL
same,Activity,[16],30 mg/dL
same,Activity,[17],1.7 mg/dL
same,Activity,[18],134 mg/dL
same,Activity,[19],0.75 mg/dL
same,Activity,[20],770 mg/dL
same,Activity,[21],79 mg/dL
same,Activity,[22],0.83 mg/dL
same,Activity,[23],9 ng/mL
same,Activity,[24],706 mg/dL
CC(C)(CO)CCCCCOCCCCCC(C)(C)CO,Activity,[25],1116 mg/dL
same,Activity,[26],8.7 ng/mL
same,Activity,[27],3.5 ng/mL
same,Activity,[28],128 mg/dL
same,Activity,[29],0.7 mg/dL
same,Activity,[30],53 mg/dL
same,Activity,[31],115 mg/dL
same,Activity,[32],10.4 ng/mL
same,Activity,[33],1.3 mg/dL
same,Activity,[34],11.4 ng/mL
same,Activity,[35],167 mg/dL
same,Activity,[36],1159 mg/dL
same,Activity,[37],55 mg/dL
same,Activity,[38],56 mg/dL
same,Activity,[39],110 mg/dL
same,Activity,[40],0.89 mg/dL
same,Activity,[41],138 mg/dL
same,Activity,[42],14.8 ng/mL
same,Activity,[43],1.2 mg/dL
same,Activity,[44],1420 mg/dL
